Source: ChEMBL document CHEMBL4665670 (ACS Med Chem Lett, 2019)
Calls of active or inactive are those of the source. No cut-off for these calls is given here.

What was measured:
[1] = target: T1, Tyrosine-protein kinase BTK (Homo sapiens, UniProt Q06187); test: Inhibition of full length human unphosphorylated BTK using FITC-Ahx-TSELKKVVALYDYMPMNAND-NH2 as substrate incubated for 60 mins in presence of ATP at Km concentration
[2] = Intrinsic clearance in rat liver microsomes; type: ADME, Microsome
[3] = target: T1, Tyrosine-protein kinase BTK; test: Inhibition of BTK in human whole blood assessed as reduction in polyclonal anti-IgM antibody/human IL4-stimulated CD69 cell surface expression on B cells incubated for 16 hrs by FACS analysis; type: tissue-based
[4] = Intrinsic clearance in human liver microsomes; type: ADME, Microsome
[5] = (§1) In vivo protein occupancy at BTK in Wistar Han rat spleen at 10 mg/kg, po measured after 5 hrs relative to control; type: functional
Summary of the method: (§2)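 BTK occupancy measured in spleen homogenates of female rats 5 h after a single 10 mg kg^-1 oral dose, relative to the respective vehicle control. Single-animal values, mean ± SD.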

[6] = Clearance in Sprague-Dawley rat at 1 mg/kg, iv measured up to 24 hrs by HPLC analysis; type: ADME, organism-based; conditions: in vivo
[7] = target: T2, Epidermal growth factor receptor (Homo sapiens, UniProt P00533); test: Inhibition of EGFR (unknown origin)
[8] = Terminal plasma concentration in ovalbumin-immunized C57Bl6 mouse at 60 mg/kg, po administered 2 h prior to OVA immunization and measured after 5 hrs; type: ADME, organism-based; conditions: read-out: Cp(T)
Summary of the method: (§3)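 Terminal blood drug concentrations taken in the mouse reverse passive Arthus study (i.v. OVA plus intradermal IgG anti-OVA), after a single oral dose of 6, 20 or 60 mg/kg given 2 h before induction, sampled 5 h after dosing.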

[9] = Terminal plasma concentration in ovalbumin-immunized C57Bl6 mouse at 20 mg/kg, po administered 2 h prior to OVA immunization and measured after 5 hrs; type: ADME, organism-based; conditions: read-out: Cp(T); summary of the method: as §3
[10] = target: T1, Tyrosine-protein kinase BTK; test: Inhibition of BTK in vitamin D3 differentiated human THP1 cells assessed as inhibition of FCgammaR-induced IL8 production measured after 24 hrs by immunoblot analysis
[11] = Intrinsic clearance in mouse liver microsomes; type: ADME, Microsome
Mus musculus [12] = test: […] activity in ovalbumin-immunized po dosed C57Bl6 mouse assessed as reduction in skin swelling administered 2 h prior to OVA immunization and measured after 5 hrs by caliper method; type: functional, organism-based; conditions: dose mg/kg 6-60, time 2.0 hrs
Summary of the method: (§4)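 Mouse reverse passive Arthus reaction: acute FcγR-dependent hypersensitivity induced by intravenous ovalbumin antigen followed by intradermal polyclonal IgG anti-OVA antibody. Single oral dose given 2 h before induction; skin swelling measured 5 h after dosing, compared with vehicle control (SD shown).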

Mus musculus [13] = test: […] activity in ovalbumin-immunized C57Bl6 mouse assessed as reduction in skin swelling at 60 mg/kg, po administered 2 h prior to OVA immunization and measured after 5 hrs by caliper method relative to control; type: functional; parameters: scale not given: the % may be the effect or the level left; summary of the method: as §4
[14] = target: T1, Tyrosine-protein kinase BTK; test: Irreversible inhibition of human BTK kinase domain by LC/MS analysis
[15] = target: Receptor tyrosine-protein kinase erbB-4 (Homo sapiens, UniProt Q15303); test: Inhibition of ERBB4 (unknown origin)
[16] = target: Receptor tyrosine-protein kinase erbB-2 (Homo sapiens) (UniProt P04626); test: Inhibition of ERBB2 (unknown origin)
[17] = Terminal plasma concentration in ovalbumin-immunized C57Bl6 mouse at 6 mg/kg, po administered 2 h prior to OVA immunization and measured after 5 hrs; type: ADME, organism-based; conditions: read-out: Cp(T); summary of the method: as §3
[18] = target: T2, Epidermal growth factor receptor; test: Inhibition of EGF-induced EGFR phosphorylation in human A431 cells preincubated for 24 hrs followed by EGF stimulation and measured after 10 mins by HTRF based immunoassay; type: cell-based
[19] = Clearance in Sprague-Dawley rat at 3 mg/kg, po measured up to 24 hrs by HPLC analysis; type: ADME, organism-based; conditions: in vivo
Rattus norvegicus = test: as §1; type: functional; summary of the method: as §2
[20] = Oral bioavailability in Sprague-Dawley rat at 3 mg/kg measured up to 24 hrs by HPLC analysis; type: ADME, organism-based; conditions: in vivo
[21] = target: T3, Tyrosine-protein kinase JAK3 (Homo sapiens) (UniProt P52333); test: Inhibition of JAK3 (unknown origin)
T3 sequence (whole entry): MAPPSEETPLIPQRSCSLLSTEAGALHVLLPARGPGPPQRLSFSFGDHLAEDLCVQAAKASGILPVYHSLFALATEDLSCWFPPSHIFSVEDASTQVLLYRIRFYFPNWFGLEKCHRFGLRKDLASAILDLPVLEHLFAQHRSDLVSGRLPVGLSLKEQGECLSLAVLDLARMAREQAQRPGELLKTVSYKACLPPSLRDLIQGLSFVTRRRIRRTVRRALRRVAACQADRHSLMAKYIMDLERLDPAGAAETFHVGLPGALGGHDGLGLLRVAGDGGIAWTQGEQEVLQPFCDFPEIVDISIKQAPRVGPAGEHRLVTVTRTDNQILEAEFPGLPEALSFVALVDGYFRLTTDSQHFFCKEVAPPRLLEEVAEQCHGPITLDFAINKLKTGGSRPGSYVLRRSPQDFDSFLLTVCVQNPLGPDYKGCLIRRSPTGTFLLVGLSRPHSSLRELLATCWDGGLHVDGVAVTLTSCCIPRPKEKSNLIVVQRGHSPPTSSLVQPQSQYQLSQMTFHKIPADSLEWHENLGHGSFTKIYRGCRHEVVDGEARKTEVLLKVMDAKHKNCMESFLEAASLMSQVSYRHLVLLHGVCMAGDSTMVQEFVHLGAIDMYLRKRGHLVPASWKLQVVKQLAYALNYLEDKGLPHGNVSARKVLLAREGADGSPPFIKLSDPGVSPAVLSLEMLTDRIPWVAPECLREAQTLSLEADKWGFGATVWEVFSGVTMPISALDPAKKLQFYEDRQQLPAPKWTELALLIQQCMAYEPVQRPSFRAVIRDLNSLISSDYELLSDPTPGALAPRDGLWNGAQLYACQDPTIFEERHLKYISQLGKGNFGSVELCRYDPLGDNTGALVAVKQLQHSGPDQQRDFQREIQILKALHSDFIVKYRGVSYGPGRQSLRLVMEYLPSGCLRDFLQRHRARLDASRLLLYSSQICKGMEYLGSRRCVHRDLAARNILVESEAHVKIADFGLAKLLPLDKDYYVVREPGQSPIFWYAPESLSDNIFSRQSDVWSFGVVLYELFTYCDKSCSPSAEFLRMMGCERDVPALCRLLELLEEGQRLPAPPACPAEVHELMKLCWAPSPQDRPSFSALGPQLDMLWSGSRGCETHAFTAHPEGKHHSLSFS

[22] = Terminal plasma concentration in ovalbumin-immunized C57Bl6 mouse at 30 mg/kg, po administered 2 h prior to OVA immunization and measured after 5 hrs; type: ADME, organism-based; conditions: read-out: Cp(T)
Summary of the method: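 Mice received a single oral dose 2 h before induction of the reverse passive Arthus reaction, which was intravenous ovalbumin followed by intradermal polyclonal IgG anti-OVA antibody. Terminal blood compound concentration was measured 5 h after dosing and reported in nM.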

Mus musculus [23] = test: […] activity in ovalbumin-immunized C57Bl6 mouse assessed as reduction in skin swelling at 30 mg/kg, po administered 2 h prior to OVA immunization and measured after 5 hrs by caliper method relative to control; type: functional; parameters: scale not given: the % may be the effect or the level left; summary of the method: as §4

T1 sequence (Q06187 whole entry): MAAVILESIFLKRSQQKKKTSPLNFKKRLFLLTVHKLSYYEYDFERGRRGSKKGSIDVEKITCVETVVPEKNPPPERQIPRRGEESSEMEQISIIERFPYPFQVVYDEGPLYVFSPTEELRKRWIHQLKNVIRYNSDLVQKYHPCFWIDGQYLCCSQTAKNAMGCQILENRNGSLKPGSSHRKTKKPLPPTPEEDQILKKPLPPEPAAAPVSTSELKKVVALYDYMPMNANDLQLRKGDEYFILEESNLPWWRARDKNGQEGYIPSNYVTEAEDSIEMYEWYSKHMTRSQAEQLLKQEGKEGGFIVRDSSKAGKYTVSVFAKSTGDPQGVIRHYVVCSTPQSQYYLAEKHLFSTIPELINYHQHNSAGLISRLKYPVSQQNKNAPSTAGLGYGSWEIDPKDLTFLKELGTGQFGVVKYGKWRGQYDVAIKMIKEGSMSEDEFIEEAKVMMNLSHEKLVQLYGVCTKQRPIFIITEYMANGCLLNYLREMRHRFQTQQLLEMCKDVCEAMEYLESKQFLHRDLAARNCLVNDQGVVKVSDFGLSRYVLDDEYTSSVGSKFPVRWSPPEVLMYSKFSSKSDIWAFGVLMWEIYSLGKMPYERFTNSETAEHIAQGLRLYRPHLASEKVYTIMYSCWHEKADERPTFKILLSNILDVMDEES
T2 sequence (P00533 whole entry): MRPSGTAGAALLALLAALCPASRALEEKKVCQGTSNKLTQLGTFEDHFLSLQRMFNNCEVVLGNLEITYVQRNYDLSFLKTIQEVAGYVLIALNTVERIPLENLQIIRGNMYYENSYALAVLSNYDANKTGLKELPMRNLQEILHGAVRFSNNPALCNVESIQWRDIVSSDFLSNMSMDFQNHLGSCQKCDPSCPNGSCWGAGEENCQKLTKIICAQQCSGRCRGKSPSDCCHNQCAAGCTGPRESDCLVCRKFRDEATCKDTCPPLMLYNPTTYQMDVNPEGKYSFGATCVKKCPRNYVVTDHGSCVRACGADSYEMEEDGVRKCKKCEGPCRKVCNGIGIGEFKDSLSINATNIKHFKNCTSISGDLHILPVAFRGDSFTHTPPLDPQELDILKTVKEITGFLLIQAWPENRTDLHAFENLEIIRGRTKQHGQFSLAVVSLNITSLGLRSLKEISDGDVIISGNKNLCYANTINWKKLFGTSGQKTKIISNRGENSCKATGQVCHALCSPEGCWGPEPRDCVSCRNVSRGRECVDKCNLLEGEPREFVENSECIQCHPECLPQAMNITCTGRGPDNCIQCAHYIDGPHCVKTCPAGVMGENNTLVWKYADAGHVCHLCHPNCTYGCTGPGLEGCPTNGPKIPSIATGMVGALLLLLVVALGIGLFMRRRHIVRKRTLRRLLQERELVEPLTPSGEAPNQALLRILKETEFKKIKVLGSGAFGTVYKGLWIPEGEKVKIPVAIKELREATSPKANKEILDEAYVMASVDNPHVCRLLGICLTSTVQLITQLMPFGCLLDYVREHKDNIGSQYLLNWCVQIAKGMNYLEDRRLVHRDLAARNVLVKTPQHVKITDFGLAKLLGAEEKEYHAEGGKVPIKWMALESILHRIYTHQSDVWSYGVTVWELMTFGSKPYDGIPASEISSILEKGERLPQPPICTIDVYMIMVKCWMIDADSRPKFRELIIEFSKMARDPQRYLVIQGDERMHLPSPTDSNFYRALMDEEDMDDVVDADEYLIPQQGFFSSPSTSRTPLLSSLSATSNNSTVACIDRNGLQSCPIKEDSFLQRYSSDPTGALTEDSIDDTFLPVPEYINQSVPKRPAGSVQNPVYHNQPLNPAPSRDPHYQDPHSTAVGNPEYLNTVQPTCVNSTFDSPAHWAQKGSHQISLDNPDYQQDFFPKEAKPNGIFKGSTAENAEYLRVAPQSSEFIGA
Chain of Receptor tyrosine-protein kinase erbB-2 (Homo sapiens) (P04626 whole entry): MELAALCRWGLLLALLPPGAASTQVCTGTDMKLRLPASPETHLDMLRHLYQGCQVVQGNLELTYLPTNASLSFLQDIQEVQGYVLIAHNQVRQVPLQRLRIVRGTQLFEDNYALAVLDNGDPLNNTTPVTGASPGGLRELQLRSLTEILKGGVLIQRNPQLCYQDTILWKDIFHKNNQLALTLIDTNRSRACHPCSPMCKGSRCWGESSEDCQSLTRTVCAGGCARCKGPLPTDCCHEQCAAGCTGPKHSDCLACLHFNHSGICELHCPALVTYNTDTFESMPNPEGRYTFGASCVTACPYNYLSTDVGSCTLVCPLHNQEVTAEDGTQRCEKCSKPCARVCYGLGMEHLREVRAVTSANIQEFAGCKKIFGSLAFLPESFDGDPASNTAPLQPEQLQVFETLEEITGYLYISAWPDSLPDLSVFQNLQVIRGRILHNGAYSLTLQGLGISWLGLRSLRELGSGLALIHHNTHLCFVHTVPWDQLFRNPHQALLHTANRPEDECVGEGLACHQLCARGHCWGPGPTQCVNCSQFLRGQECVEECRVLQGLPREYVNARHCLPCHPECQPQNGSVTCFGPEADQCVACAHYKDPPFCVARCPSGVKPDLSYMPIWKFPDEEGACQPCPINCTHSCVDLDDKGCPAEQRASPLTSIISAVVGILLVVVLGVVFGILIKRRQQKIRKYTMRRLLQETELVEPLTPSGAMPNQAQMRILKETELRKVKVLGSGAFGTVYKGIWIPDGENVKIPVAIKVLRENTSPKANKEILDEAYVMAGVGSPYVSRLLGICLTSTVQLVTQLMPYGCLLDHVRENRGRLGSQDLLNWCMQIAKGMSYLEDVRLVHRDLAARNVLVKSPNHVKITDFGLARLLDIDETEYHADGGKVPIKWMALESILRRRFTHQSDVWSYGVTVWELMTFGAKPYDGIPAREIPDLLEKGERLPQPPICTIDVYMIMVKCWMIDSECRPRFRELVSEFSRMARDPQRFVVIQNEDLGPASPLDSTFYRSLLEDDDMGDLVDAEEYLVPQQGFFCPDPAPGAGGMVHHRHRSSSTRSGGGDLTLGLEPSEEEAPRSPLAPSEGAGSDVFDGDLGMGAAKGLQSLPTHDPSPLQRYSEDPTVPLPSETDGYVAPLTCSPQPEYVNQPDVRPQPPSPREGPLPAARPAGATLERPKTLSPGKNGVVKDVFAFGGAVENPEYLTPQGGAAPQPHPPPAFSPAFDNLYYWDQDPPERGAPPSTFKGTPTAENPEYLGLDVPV
Chain of Receptor tyrosine-protein kinase erbB-4 (Q15303 whole entry): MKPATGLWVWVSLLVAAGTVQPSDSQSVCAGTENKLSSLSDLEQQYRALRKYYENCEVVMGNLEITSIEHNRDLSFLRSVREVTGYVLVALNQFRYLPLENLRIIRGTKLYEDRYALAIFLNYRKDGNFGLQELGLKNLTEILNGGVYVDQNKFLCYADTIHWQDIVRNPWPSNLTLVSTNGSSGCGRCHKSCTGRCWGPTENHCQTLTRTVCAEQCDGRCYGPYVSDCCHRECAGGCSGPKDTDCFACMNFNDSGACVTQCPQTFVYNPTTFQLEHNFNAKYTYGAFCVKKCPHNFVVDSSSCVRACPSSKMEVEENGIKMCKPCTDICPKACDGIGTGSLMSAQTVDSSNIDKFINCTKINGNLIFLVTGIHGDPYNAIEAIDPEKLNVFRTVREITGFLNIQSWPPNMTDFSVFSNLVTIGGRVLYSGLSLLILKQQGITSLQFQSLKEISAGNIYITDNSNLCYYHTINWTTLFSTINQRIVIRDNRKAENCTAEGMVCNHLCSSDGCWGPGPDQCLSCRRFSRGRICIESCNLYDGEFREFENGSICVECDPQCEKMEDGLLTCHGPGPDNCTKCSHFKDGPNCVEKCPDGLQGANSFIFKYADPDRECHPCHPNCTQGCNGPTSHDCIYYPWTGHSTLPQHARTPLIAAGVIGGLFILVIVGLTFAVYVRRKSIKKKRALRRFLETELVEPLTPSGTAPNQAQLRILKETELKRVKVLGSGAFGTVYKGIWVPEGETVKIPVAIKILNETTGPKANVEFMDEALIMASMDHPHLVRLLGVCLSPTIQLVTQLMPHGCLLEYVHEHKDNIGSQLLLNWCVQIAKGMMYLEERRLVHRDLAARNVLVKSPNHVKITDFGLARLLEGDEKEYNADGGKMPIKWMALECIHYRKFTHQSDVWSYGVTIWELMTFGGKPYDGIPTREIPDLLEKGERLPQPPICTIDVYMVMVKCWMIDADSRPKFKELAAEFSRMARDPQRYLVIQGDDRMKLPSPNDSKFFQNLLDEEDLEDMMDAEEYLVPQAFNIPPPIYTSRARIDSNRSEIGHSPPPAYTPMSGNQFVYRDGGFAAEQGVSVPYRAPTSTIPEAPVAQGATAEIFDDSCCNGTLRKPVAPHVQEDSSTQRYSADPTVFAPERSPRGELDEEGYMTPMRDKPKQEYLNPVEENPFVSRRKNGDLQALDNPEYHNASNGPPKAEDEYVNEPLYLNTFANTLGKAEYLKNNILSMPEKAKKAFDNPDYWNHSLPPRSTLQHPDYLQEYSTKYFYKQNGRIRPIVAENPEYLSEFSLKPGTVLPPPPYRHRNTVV

| Structure (SMILES) | IC50 [1] [nM] | Intrinsic clearance (CLint) [2] [µL/min/mg] | IC50 [3] [nM] | Intrinsic clearance (CLint) [4] [µL/min/mg] | Activity [5] [%] | clearance [6] [mL/min/kg] | also measured |
| --- | --- | --- | --- | --- | --- | --- | --- |
| CCC(=O)N(C)Cc1c[nH]c2ncnc(-c3cccc(NC(=O)c4ccc(C(C)(C)C)cc4)c3C)c12 | 3900 |  |  |  |  |  |  |
| C=CC(=O)N1CCC(c2c[nH]c3ncnc(-c4cc(F)cc(NC(=O)c5ccc(C6CC6)cc5)c4C)c23)CC1 | 1 | 578 | 19 | 126 |  |  |  |
| C=CC(=O)N(C)C(=O)Cc1c[nH]c2ncnc(-c3cc(F)cc(NC(=O)c4ccc(C5CC5)cc4)c3C)c12 | 1.2 | 98 | 16 | 39 | 44 | 300 |  |
| C=CC(=O)N1CC(O)(c2c[nH]c3ncnc(-c4cc(F)cc(NC(=O)c5ccc(C6CC6)cc5)c4C)c23)C1 | 1.4 | 41 | 303 | 3 |  | 183 |  |
| C=CC(=O)N(C)Cc1c[nH]c2ncnc(-c3cccc(NC(=O)c4ccc(C(C)(C)C)cc4)c3C)c12 |  | 693 | 934 | > 700 |  |  | IC50 [7]: > 10000 nM; concentration at 2 h [8]: 118 nM; concentration at 2 h [9]: 14 nM; IC50 [10]: 80 nM; CLH [11]: 554 µL/min/mg; Activity (Mus musculus [12]): Dose-dependent effect; Activity (Mus musculus [13]): 65%; inhibition [14]: Active; IC50 [15]: > 10000 nM; inhibition [16]: inactive; concentration at 2 h [17]: 4 nM; IC50 [18]: > 8000 nM; CL/F [19]: > 300 mL/min/kg; Activity (Rattus norvegicus): inactive; bioavailability [20]: 2%; inhibition [21]: inactive |
| C=CC(=O)N1CC=C(c2c[nH]c3ncnc(-c4cc(F)cc(NC(=O)c5ccc(C6CC6)cc5)c4C)c23)CC1 |  | 408 |  | 660 | 96 | > 300 |  |
| C=CC(=O)N1CCCC(c2c[nH]c3ncnc(-c4cc(F)cc(NC(=O)c5ccc(C6CC6)cc5)c4C)c23)C1 (stereo not given) | 390 | > 700 | 8000 | 603 |  |  |  |
| C=CC(=O)N1CCC(c2c[nH]c3ncnc(-c4cc(F)cc(NC(=O)c5ccc(C6CC6)cc5)c4C)c23)C1 (stereo not given) | 5 | 171 | 225 | 111 |  |  |  |
| C=CC(=O)N(C)Cc1c[nH]c2ncnc(-c3cc(F)cc(NC(=O)c4ccc(C5CC5)cc4)c3C)c12 | 26 | > 700 | 1260 | 308 |  |  |  |
| C/C=C/C(=O)N1CC=C(c2c[nH]c3ncnc(-c4cc(F)cc(NC(=O)c5ccc(C6CC6)cc5)c4C)c23)CC1 | 6 | 127 | 66 | 459 | 70 | > 300 |  |
| C=CC(=O)N(C)Cc1c[nH]c2ncnc(-c3cccc(NC(=O)c4ccc(C5CC5)cc4)c3C)c12 | 190 | 578 | 7470 | 252 |  |  |  |
| C=CC(=O)N1CCC[C@@H](n2nc(-c3ccc(Oc4ccccc4)cc3)c3c(N)ncnc32)C1 [IBRUTINIB] |  |  |  |  | 93 |  | concentration at 2 h [22]: 187 nM; Activity (Mus musculus [23]): 84% |
| Cc1c(NC(=O)c2ccc(C3CC3)cc2)cc(F)cc1-c1ncnc2[nH]cc(C3=CCN(C(=O)/C=C/CN4CCCC4)CC3)c12 | 0.6 | 628 | 26 | > 700 |  | 176 | Activity (Rattus norvegicus): inactive |
